# Screening results deposited in PubChem BioAssay by several laboratories.
# The list is not random: actives were taken first. Their share in the collection is about 2.3%.
# T cell HTS = T cell immune modulation candidate; 2C CD8+ T cell-vesicle binding, flow cytometry; active compounds read low; response (vesicle binding), % at 7 µM; hit rate 0.068% among 330,000; AID 2052;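 active = response, share of CD8 T cells binding vesicles, and their 90th percentile fluorescence all below set limits, cut at about 80% in these data, passing the limit was not always enough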;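 note: values below 100% mean blocked vesicle binding to the CD8+ T cells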
#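 Benchmarks: naked versus QL9-loaded vesicles / Assay system: purified 2C TCR transgenic mouse naive CD8+ T cells / Technique: high-throughput flow cytometry with anti-B7-1 and anti-CD8 staining / Timing: Cell–vesicle co-incubation 1.5 h at 37 °C, staining 20 min on ice / Read-out: percent CD8+ FL2 mean versus row control / Probe or stimulus: QL9-loaded Drosophila micro-vesicles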
# pCIP destab = compounds decreasing mouse p/CIP protein stability; F442A p/CIP-EGFP cells, EGFP fluorescence, 16 h; decrease of EGFP signal, % at 10 µM; hit rate 0.01% among 290,000;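 active = EGFP signal decrease of at least 30% at 10 µM or well 3 SD below plate mean, unless failing retest; inactive = the rest, including hits failing retest or dose response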
# Pemphigus Ab inh = human desmoglein-3 autoantibody binding inhibition; DSG3-coupled beads, scFv-anti-DSG3-GFP binding, flow cytometry; active compounds read low; AID 588358; binding (percent of control), % at 10 µM; P32926; hit rate 0.48% among 310,000;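 active = binding more than 3 SD below its plate's average and above zero; inconclusive = below that plate limit but binding exactly zero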;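 note: hits lower antibody fragment binding to DSG3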
# Target sequence (P32926 whole entry, looked up, the tested form may be a part): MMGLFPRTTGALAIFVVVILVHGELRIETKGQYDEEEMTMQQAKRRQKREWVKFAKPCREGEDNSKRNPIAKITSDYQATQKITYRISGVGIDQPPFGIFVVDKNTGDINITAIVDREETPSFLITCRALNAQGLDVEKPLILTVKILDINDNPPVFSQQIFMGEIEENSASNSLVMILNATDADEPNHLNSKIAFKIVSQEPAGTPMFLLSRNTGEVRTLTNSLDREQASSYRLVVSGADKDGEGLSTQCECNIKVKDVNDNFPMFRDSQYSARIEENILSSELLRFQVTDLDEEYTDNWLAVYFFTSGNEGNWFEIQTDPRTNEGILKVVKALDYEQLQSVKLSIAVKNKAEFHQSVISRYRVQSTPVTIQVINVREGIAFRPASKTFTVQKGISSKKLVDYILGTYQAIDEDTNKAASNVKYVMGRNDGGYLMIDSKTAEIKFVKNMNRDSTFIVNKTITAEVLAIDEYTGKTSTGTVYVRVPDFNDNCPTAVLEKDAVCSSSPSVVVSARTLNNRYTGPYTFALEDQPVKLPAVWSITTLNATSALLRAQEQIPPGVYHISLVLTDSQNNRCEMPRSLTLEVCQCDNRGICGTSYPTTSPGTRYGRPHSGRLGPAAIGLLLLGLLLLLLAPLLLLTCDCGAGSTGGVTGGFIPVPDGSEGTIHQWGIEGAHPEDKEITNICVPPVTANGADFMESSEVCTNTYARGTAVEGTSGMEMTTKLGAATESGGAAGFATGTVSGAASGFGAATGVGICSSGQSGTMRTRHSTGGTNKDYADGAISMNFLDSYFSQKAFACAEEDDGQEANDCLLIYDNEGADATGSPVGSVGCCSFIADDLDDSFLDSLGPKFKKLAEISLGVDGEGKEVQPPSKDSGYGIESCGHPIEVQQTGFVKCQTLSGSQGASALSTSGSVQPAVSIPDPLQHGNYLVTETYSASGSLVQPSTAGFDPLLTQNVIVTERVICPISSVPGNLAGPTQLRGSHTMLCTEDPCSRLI
# GPR7 antagonist = blocks human GPR7 receptor signaling. P48145. GPR7-expressing cells, fluorescence antagonist assay. inhibition, % at 4.4 µM. hit rate 1.1% among 290,000; in the data active = inhibition above about 16%, passing the limit was not always enough;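 note: cells stimulated with the agonist NPW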
# CHT allo act = allosteric activators of human choline transporter CHT; CHT-expressing cells, membrane potential dye, choline EC20; active compounds read high; LV-AA mutant CHT in HEK293 cells; AID 488977; Q9GZV3; B-score at 10 µM; hit rate 0.49% among 310,000;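 active = initial fluorescence not abnormally high and integrated response B-score, plate-corrected, over 3 SD above library mean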
# CHT block = inhibitors of human choline transporter CHT. CHT-expressing cells, membrane potential dye, choline response; active compounds read low. B-score at 10 µM. AID 488975. Q9GZV3. hit rate 0.86% among 310,000;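 active = B-score over 3 SD under the library average, and starting fluorescence ratio not unusually high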;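 note: choline stimulus applied at its EC90 after an EC20 pre-addition; B-score computed on integrated fluorescence ratio after choline addition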
# CHT block conf = human CHT inhibition, confirmatory screen; shares compounds with CHT block; CHT-expressing cells, choline membrane potential dye; LV-to-AA substituted CHT, HEK293 cells; CHT activity remaining % of control (active compounds read low), % at 10 µM; hit rate 70% among 2,400;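 active = choline transporter activity left, mean of duplicates at 10 µM, below buffer-only control mean minus 3 SD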;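 note: depolarization triggered by choline at its EC90 following an EC20 pre-addition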
# HEK293 CHT ctr = CHT inhibitor counter-screen hit in parental HEK293 cells; shares compounds with CHT block; membrane potential dye, choline response; active = decrease or increase beyond buffer ±3SD; membrane potential ratio readout (active if shifted either direction beyond buffer ±3SD; no single direction) at 10 µM; hit rate 4% among 2,400;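 note: parental cells lack the transporter so any hit is non-specific; ratio is peak minus trough fluorescence over baseline after EC90 choline challenge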
# Hits are given with their value; 0 = inactive; ? = inconclusive; - = no result given.
SMILES,T cell HTS,pCIP destab,Pemphigus Ab inh,GPR7 antagonist,CHT allo act,CHT block,CHT block conf,HEK293 CHT ctr
COc1ccccc1-c1cccc([C@@H]2C[C@H]3[C@H](CON3C)CN2C(C)=O)c1,-,-,0,-,-,-,-,-
Cc1ccc(NC(=O)c2ccc(Cl)c(S(=O)(=O)N3CCc4ccccc43)c2)nc1,-,-,0,-,-,-,-,-
COc1ccc(/C=C/C(=O)NC(C)CCc2ccccc2)cc1OC (centres undefined),0,0,0,0,0,0,-,-
Cc1ccc(-c2noc(CNc3ccccc3)n2)cc1,0,0,0,0,0,-5.8,44%,0
CCCCNC(=O)c1onc(CSc2ccc(C(C)C)cc2)c1C(=O)O,0,0,0,0,0,-8.2,69%,0
CCCCN(CC)CCCNC(=O)c1cn(C)c2ccc(S(=O)(=O)N(C)C3CCCCC3)cc2c1=O,0,0,0,0,0,0,-,-
COc1ccc(CCN2CC(C(=O)NCCCc3ccncc3)CCC2=O)cc1 (centres undefined),-,-,0,-,-,-,-,-
CCCCn1c(=NC(=O)c2ccco2)c(C(=O)OCC)cc2c(=O)n3ccccc3nc21,0,0,0,0,0,0,-,-
O=C(CSc1c2c(nc3ccc(Cl)cc13)CCCC2)NCCCN1CCOCC1,0,0,0,0,0,-8.63,18.2%,0
CCOc1ccccc1OCC(=O)OCC(=O)c1c(N)n(CC(C)C)c(=O)n(C)c1=O,0,-,-,-,-,-,-,-
CCOc1ccc(NC(=O)Cn2nc(-c3ccccc3Cl)n(CC)c2=S)cc1,0,0,0,0,0,0,0,0
CSCc1ccc(C(=O)N2CCCC(Nc3ccc(F)cc3)C2)o1 (centres undefined),0,0,0,0,0,-5.2,0,0
O=C(NC1CCCCCC1)C1c2ccccc2C(=O)N1Cc1ccco1 (centres undefined),0,0,0,0,0,-5.7,0,-8.3
C/C(=N\N=C(N)N)c1ccc(Cl)c(Cl)c1,0,0,0,0,0,-11.2,18.7%,0
CCSc1nnc(NC(=O)c2c(-c3ccccc3Cl)noc2C)s1,0,0,0,0,0,0,-,-
O=C(CN1CCOCC1)N1CCN(S(=O)(=O)c2ccccc2)C1c1ccccc1 (centres undefined),0,0,0,0,0,-6.9,0,-9.8
CCC(C)[C@H](N)C(=O)N[C@H]1CCC2C3CC=C4C[C@@H](O)CC[C@]4(C)C3CC[C@@]21C (some centres undefined),-,-,0,-,-,-,-,-
Cc1ccc(NC(=O)c2ccc(CN3CC(=O)N4CCCCC4C3=O)cc2)c(C)c1 (centres undefined),0,0,0,0,0,-5.5,9.5%,0
CCn1c(=O)c2ccccc2n2c(SCC(=O)NCc3cccs3)nnc12,0,0,0,0,0,0,-,-
CCn1c(CNC(=O)c2ccccc2Cl)cc2ccccc21,0,0,0,0,0,0,-,-
CN(N)c1nc(C(F)(F)F)nc2ccccc12,0,0,0,0,0,0,-,-
CCOC(=O)Cn1c2ccc(C)cc2c2nc(C)sc21,0,0,0,0,0,0,-,-
Fc1ccccc1CCNc1c2c(nc3ncnn13)CCCC2,0,0,0,0,0,-6.9,63%,0
CCc1c(C)nc2ncnn2c1N1CCN(S(=O)(=O)c2ccc(OC)cc2)CC1,0,0,0,0,0,-6.3,50%,0
c1cncc(-c2nc(N3CCOCC3)c3c4c(sc3n2)CCC4)c1,0,0,0,0,0,0,-,-
SMILES,T cell HTS,pCIP destab,Pemphigus Ab inh,GPR7 antagonist,CHT allo act,CHT block,CHT block conf,HEK293 CHT ctr
CC(C)Sc1sc(C(=O)O)c(-c2ccc(Cl)cc2)c1C#N,0,0,0,0,0,-5.7,61%,0
O=C(Nc1ccc(Nc2ccccc2)cc1)C1CC1,0,0,0,0,0,0,-,-
CCCCN(CCCC)CCNC(=O)c1cn(CC)c2ccc(S(=O)(=O)N(C)C3CCCCC3)cc2c1=O,0,0,-,0,0,-7.07,19.7%,0
COc1cc(C(=O)NC2CC(C)(C)CC(C)(C)C2)ccc1OC1CCN(C(C)=O)CC1,0,0,0,0,0,-6.9,4.8%,0
CC1Cc2nc(SCC(=O)N3CCCc4ccccc43)n(C)c(=O)c2S1 (centres undefined),0,0,0,0,0,-7.6,24%,0
COc1ccc([C@@]23Oc4cc(OC)cc(OC)c4[C@]2(O)[C@H](O)[C@H](C(=O)N(C)C)[C@H]3c2ccccc2)cc1,-,-,0,-,-,-,-,-
COc1ccccc1OCC(=O)NCCS(=O)(=O)N1CCN(c2ccccc2)CC1,0,-,0,-,0,-6.9,58%,0
O=C1OCCC1Sc1nc(-c2ccccc2)cs1 (centres undefined),0,0,0,0,0,-9.08,38.5%,0
CCc1nnc(NC(=O)CSc2ncc(-c3ccccc3)n2C)s1,0,0,0,0,0,-5.46,65.3%,0
CCOC(=O)Nc1ccc2nc(-c3cscn3)[nH]c2c1,-,-,0,-,-,-,-,-
Cn1cnnc1Sc1ccc(C(=O)NCCC(c2ccccc2)c2ccccc2)cc1[N+](=O)[O-],0,0,0,0,0,-10,32%,0
CN(c1ccc(OCC(=O)OCC(=O)NC2CCCC2)cc1)S(=O)(=O)c1ccc2ccccc2c1,0,0,0,0,0,0,-,-
CCN(CC(=O)Nc1ccc2c(c1)CCC2)Cc1nc2ccccc2c(=O)[nH]1,0,0,-,0,0,-5.1,0,0
C=CC(=O)N=c1sc2ccccc2n1-c1ccccc1,0,0,0,0,0,-6.17,37.2%,0
Cc1cc(NS(=O)(=O)c2ccc(NC(=O)c3ccc(Cl)cc3Cl)cc2)no1,0,0,0,0,0,-9.38,12.5%,0
C/C(=N/Nc1ccc(C(=O)c2c(C)cc3ccccn23)cc1[N+](=O)[O-])c1ccc(O)cc1,-,-,0,-,-,-,-,-
Cc1ccc(CSc2nnc(C)c(=O)[nH]2)cc1,0,0,0,0,0,-7.9,0,0
COc1ccccc1CCC(=O)OCC(=O)c1c(N)n(CC(C)C)c(=O)n(C)c1=O,0,-,?,-,0,-5.72,42.9%,0
Cc1ccc(S(=O)(=O)N2CCOCC2)cc1C(=O)N(C)CCOc1ccc(Cl)cc1,0,0,0,0,0,0,-,-
CN(C(=S)NC(=O)c1ccccc1)C1CCCCC1,0,0,0,0,0,0,-,-
O=C1CC(N2CCN(c3ccc(O)cc3)CC2)C(=O)N1Cc1cccs1 (centres undefined),0,0,0,0,0,0,-,-
Cc1ccc(C(C)NC(=O)C2CCCC2)cc1C (centres undefined),0,0,0,0,0,-5.4,44%,0
